In test [1] the target is T1, CAL PDZ domain (CALP) (Homo sapiens, UniProt Q9HD26). As to the kind of experiment: Fluorescence polarization competition binding, CALP with F*C-GBG4_10 reporter. In general terms: In fluorescence polarisation assays a small probe gives low polarisation when free and higher when bound to something large.
Test [2] deals with T1, CAL PDZ domain (CALP). The experiment in a line: Fluorescence polarization competition binding, CALP with F*C-SSR5_10 reporter. The method, boiled down:
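Competition FP using fluorescein-5-maleimide-labelled Cys-peptide reporter in FP buffer: storage buffer (25 mM Tris pH 8.5, 150 mM NaCl, 0.02% NaN3, 0.1 mM TCEP or 1 mM DTT) plus 0.1 mg/mL bovine IgG and 0.5 mM Thesit. Unlabelled Cys-peptides titrated into reporter–protein mix, 15 min at 24 °C. Ex 485/em 525 nm. Ki fit with free protein from exact cubic solution, using known reporter Kd.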

The target of the next test is full-length CAL (Homo sapiens, UniProt Q9HD26). The experiment in a line: Fluorescence polarization direct binding, full-length CAL. Conditions: 30 nM reporter titrated with full-length CAL. The method, boiled down:
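Direct titration: full-length CAL pre-incubated 10–30 min at room temperature in FP buffer (storage buffer 25 mM Tris pH 8.5, 150 mM NaCl, 0.02% NaN3, 0.1 mM ATP, plus 0.1 mg/mL bovine IgG, 0.5 mM Thesit) containing fluorescent peptide. Serially diluted into the same buffer, then 10 min incubation and 15 min equilibration at 24 °C. Polarization read at ex 485/em 525 nm.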

In test [3] the target is T2, NHERF1 PDZ1 domain (N1P1) (Homo sapiens, UniProt O14745).
T2 sequence (O14745 1-139): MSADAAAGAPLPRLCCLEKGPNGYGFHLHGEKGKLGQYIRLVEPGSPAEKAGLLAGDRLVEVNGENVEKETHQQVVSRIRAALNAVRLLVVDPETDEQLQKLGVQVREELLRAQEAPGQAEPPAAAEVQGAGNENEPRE
The experiment in a line: Fluorescence polarization direct binding, NHERF1 PDZ1. Conditions: titration with increasing N1P1.

Test [4] concerns the target T3, NHERF1 PDZ2 domain (N1P2) (Homo sapiens, UniProt O14745).
T3 sequence (O14745 132-299): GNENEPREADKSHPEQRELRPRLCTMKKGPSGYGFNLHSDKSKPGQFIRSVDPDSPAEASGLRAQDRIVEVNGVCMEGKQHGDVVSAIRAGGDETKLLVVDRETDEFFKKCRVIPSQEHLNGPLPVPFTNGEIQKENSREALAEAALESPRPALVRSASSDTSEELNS
As to the kind of experiment: Fluorescence polarization direct binding, NHERF1 PDZ2. Conditions: titration with increasing N1P2.

In general, Ki refers to the equilibrium dissociation constant of an inhibitor or competing ligand from its target. Low values mean tighter binding, high ones weaker binding.

No end group written: not given here.

Regarding CREKKFFSTIL [C-GBG4_10], the Ki at CAL PDZ domain (CALP) [1] was 109 ± 12 µM; on CAL PDZ domain (CALP) [2], 63 ± 15 µM.

Consider `CC(C)C[C@H](NC(=O)[C@H](CCCNC(=N)N)NC(=O)[C@@H](NC(=O)[C@H](CC(=O)O)NC(=O)[C@H](CCC(N)=O)NC(=O)[C@@H](NC(=O)[C@H](CCC(=O)O)NC(=O)[C@H](CCC(=O)O)NC(=O)[C@H](CCC(=O)O)NC(=O)[C@@H](NC(=O)c1ccc2c(c1)C(=O)OC21c2ccc(O)cc2Oc2cc(O)ccc21)[C@@H](C)O)C(C)C)[C@@H](C)O)C(=O)O` [F*-CFTR10], for which the “interaction in FP titration” value on full-length CAL was “too weak to be fit”.

On to “F*C-SCR6: fluorescent reporter peptide with a scrambled sequence (C(fluorescein‑5‑maleimide)QVTLDR)”, for which the “FP shift of reporter” value in test [3] and in test [4] was “neither domain caused an FP shift” in each case.

For the origin of these results see publication PMC2582146 (Biochemistry, 2008).
